Calls of active or inactive are those of the source. The rule behind the calls is not given here.
Tests used:
[1] = AUClast in mouse at 10 mg/kg, ip; type: ADME, organism-based; details: in vivo
NCI-H1650 [2] = test: Cytotoxicity against human NCI-H1650 cells assessed as growth inhibition after 48 hrs by MTT assay; type: functional
How it was run: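 H1650 cells were exposed to drug for 48 h at five concentrations bracketing 1–40 μM in 10 μM steps, with MTT read-out. GI50 is given only where the data form a sigmoidal dose response.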

NCI-H1650 [3] = test: Cell cycle arrest in human NCI-H1650 cells assessed as accumulation at sub-G1 phase by propidium iodide staining-based flow cytometric analysis; type: functional
[4] = AUClast in mouse at 1 mg/kg, iv; type: ADME, organism-based; details: in vivo
[5] = target: D(1B) dopamine receptor (Homo sapiens) (UniProt P21918); test: Binding affinity to dopamine D5 receptor (unknown origin) at 0.1 mM by radioligand displacement assay relative to control
[6] = target: D(1A) dopamine receptor (Homo sapiens) (UniProt P21728); test: Binding affinity to dopamine D1 receptor (unknown origin) at 1 mM by radioligand displacement assay relative to control
[7] = Tmax in mouse at 10 mg/kg, po; type: ADME, organism-based; details: in vivo
[8] = Half life in mouse at 10 mg/kg, po; type: ADME, organism-based; details: in vivo
[9] = AUCinfinity in mouse at 10 mg/kg, po; type: ADME, organism-based; parameters: dose 10 mg/kg, time infinity, route oral; details: in vivo
[10] = Oral bioavailability in mouse at 10 mg/kg; type: ADME, organism-based; details: in vivo
Mus musculus = test: Toxicity in mouse assessed as induction of lethargy at 10 mg/kg relative to control; type: organism-based; details: in vivo
[11] = AUClast in mouse at 10 mg/kg, po; type: ADME, organism-based; details: in vivo
[12] = Initial drug concentration in mouse at 1 mg/kg, iv; type: ADME, organism-based; details: in vivo
NCI-H1650 [13] = test: Cytotoxicity against human NCI-H1650 cells assessed as reduction of colony formation at 20 to 40 uM after 7 days by crystal violet staining; type: functional, cell-based
[14] = target: D(1A) dopamine receptor (Homo sapiens) (UniProt P21728); test: Binding affinity to dopamine D1 receptor (unknown origin) at 0.1 mM by radioligand displacement assay relative to control
[15] = Volume of distribution at steady state in mouse at 1 mg/kg, iv; type: ADME, organism-based; details: in vivo, read-out: Vdss
[16] = Half life in mouse at 1 mg/kg, ip; type: ADME, organism-based; details: in vivo
[17] = target: D(2) dopamine receptor (Homo sapiens) (UniProt P14416); test: Binding affinity to dopamine D2 receptor (unknown origin) at 1 mM by radioligand displacement assay relative to control
[18] = AUCinfinity in mouse at 1 mg/kg, iv; type: ADME, organism-based; parameters: dose 1 mg/kg, time infinity, route intravenous; details: in vivo
[19] = AUCinfinity in mouse at 1 mg/kg, ip; type: ADME, organism-based; parameters: time infinity, route intraperitoneal; details: in vivo
[20] = Tmax in mouse at 10 mg/kg, ip; type: ADME, organism-based; details: in vivo
[21] = Cmax in mouse at 10 mg/kg, ip; type: ADME, organism-based; parameters: dose 10 mg/kg, route intraperitoneal; details: in vivo
[22] = Cmax in mouse at 10 mg/kg, po; type: ADME, organism-based; parameters: dose 10 mg/kg, route oral; details: in vivo
[23] = Half life in mouse at 1 mg/kg, iv; type: ADME, organism-based; details: in vivo
[24] = Bioavailability in mouse at 10 mg/kg, ip; type: ADME, organism-based; details: in vivo
[25] = Clearance in mouse at 1 mg/kg, iv; type: ADME, organism-based; details: in vivo
[26] = target: T1, D(4) dopamine receptor (Homo sapiens) (UniProt P21917); test: Binding affinity to dopamine D4 receptor (unknown origin) at 0.1 mM by radioligand displacement assay relative to control
T1 sequence (whole entry): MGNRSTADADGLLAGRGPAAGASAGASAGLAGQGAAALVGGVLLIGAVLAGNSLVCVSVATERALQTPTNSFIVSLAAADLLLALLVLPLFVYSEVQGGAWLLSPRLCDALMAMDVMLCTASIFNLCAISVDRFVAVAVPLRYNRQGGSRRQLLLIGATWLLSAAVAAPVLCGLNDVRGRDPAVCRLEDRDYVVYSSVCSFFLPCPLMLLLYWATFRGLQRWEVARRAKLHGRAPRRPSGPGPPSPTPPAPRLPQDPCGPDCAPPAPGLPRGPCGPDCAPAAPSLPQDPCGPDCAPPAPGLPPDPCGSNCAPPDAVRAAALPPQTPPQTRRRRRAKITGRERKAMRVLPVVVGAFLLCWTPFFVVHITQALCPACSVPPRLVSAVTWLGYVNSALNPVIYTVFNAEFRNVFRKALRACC

[27] = target: D(2) dopamine receptor (Homo sapiens) (UniProt P14416); test: Binding affinity to dopamine D2 receptor (unknown origin) at 0.1 mM by radioligand displacement assay relative to control
[28] = target: D(3) dopamine receptor (Homo sapiens) (UniProt P35462); test: Binding affinity to dopamine D3 receptor (unknown origin) at 0.1 mM by radioligand displacement assay relative to control
Chain of D(3) dopamine receptor (Homo sapiens) (P35462 whole entry): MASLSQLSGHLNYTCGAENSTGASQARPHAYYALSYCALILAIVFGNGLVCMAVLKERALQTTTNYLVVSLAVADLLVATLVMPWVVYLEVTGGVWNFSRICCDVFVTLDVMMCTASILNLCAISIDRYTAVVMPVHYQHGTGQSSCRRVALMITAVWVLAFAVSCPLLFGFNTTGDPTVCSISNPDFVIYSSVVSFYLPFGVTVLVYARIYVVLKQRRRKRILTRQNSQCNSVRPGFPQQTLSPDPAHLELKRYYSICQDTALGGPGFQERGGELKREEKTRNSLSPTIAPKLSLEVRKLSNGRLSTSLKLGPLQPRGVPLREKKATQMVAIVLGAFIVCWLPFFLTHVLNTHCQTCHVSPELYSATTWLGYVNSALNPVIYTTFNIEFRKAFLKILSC

Chain of D(1A) dopamine receptor (Homo sapiens) (P21728 whole entry): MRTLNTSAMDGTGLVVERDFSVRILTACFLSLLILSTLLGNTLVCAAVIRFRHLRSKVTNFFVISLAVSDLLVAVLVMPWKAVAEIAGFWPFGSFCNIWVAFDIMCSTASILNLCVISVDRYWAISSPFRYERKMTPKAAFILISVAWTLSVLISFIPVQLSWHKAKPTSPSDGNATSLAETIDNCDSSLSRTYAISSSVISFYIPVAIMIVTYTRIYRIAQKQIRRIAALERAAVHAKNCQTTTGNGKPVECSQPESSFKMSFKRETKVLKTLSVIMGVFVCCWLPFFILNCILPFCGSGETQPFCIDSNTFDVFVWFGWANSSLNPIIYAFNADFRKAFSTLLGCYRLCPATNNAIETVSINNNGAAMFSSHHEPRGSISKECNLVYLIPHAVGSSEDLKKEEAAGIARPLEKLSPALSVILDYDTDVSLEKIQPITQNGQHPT
Chain of D(2) dopamine receptor (Homo sapiens) (P14416 whole entry): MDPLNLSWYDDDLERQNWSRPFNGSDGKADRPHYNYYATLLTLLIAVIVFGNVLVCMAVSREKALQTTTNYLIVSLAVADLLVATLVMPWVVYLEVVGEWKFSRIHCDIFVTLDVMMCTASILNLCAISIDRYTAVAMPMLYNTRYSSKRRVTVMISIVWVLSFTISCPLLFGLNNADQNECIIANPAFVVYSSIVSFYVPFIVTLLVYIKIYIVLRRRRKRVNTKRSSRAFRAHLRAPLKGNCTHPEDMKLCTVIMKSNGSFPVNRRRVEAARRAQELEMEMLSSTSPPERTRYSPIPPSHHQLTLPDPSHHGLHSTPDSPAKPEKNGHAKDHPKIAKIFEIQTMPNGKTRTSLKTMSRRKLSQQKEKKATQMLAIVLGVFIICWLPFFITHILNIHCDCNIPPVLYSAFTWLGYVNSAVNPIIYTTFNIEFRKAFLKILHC
Chain of D(1B) dopamine receptor (Homo sapiens) (P21918 whole entry): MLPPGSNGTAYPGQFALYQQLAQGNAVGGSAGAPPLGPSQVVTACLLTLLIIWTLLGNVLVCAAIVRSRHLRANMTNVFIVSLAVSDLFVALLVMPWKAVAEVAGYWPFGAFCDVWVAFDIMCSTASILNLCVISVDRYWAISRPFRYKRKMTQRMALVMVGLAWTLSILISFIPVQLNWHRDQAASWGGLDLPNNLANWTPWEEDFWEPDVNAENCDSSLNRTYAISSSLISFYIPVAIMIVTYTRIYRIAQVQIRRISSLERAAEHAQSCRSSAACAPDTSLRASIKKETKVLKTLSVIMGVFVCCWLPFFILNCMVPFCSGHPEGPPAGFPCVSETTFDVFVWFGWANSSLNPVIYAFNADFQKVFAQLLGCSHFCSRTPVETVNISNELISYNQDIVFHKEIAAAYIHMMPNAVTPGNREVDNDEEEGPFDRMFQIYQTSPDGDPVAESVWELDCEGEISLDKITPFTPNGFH

Cc1ccc(S(=O)(=O)NCCCN2c3ccccc3Sc3ccc(Cl)cc32)cc1
AUC(0-t) [1]: 7440 ng·h/mL
GI50 (NCI-H1650 [2]; NCI-H1650, 48 h): > 40 µM
Activity (NCI-H1650 [3]): Dose-dependent effect
AUC(0-t) [4]: 1480 ng·h/mL
inhibition [5]: < 10%
inhibition [6]: 12%
Tmax [7]: 0.5 h
half-life [8]: 3.14 h
AUC(0-inf) [9]: 2510 ng·h/mL
bioavailability [10]: 16.9%
Activity (Mus musculus): Non-toxic
AUC(0-t) [11]: 2500 ng·h/mL
C0 [12]: 2970 ng/mL
Activity (NCI-H1650 [13]): Active
inhibition [14]: < 5%
Vd [15]: 0.72 L/kg
half-life [16]: 4.35 h
inhibition [17]: 14%
AUC(0-inf) [18]: 1500 ng·h/mL
AUC(0-inf) [19]: 7570 ng·h/mL
Tmax [20]: 1 h
Cmax [21]: 2250 ng/mL
Cmax [22]: 834 ng/mL
half-life [23]: 1.36 h
bioavailability [24]: 50.2%
clearance [25]: 11.1 mL/min/kg

O=S(=O)(NCCCN1c2ccccc2CCc2ncccc21)c1ccc(OC(F)(F)F)cc1
GI50 (NCI-H1650 [2]; NCI-H1650, 48 h): 27 µM

O=S(=O)(NCCCN1c2ccccc2CCc2ccc(Cl)cc21)c1cc(Cl)sc1Cl
GI50 (NCI-H1650 [2]; NCI-H1650, 48 h): 25 µM

O=S(=O)(NCC/C=C1/c2ccccc2Sc2ccc(Cl)cc21)c1ccc(OC(F)(F)F)cc1
GI50 (NCI-H1650 [2]; NCI-H1650, 48 h): 40 µM

COC(=O)NCCCN1c2ccccc2CCc2ccc(Cl)cc21
GI50 (NCI-H1650 [2]; NCI-H1650, 48 h): > 40 µM
inhibition [5]: < 10%
inhibition [26]: < 5%
inhibition [14]: < 5%
inhibition [27]: < 5%
inhibition [28]: < 5%

O=S(=O)(NCCCN1c2ccccc2CCc2ccccc21)c1ccc(Cl)cc1
GI50 (NCI-H1650 [2]; NCI-H1650, 48 h): 20.6 µM

O=S(=O)(NCCCCN1c2ccccc2CCc2ccc(Cl)cc21)c1ccc(Cl)cc1
GI50 (NCI-H1650 [2]): inactive

O=S(=O)(NCCCN1c2ccccc2CCc2ccc(Cl)cc21)c1cccc(OC(F)(F)F)c1
GI50 (NCI-H1650 [2]; NCI-H1650, 48 h): 20 µM

Reference: ChEMBL document CHEMBL3611968, “Reengineered tricyclic anti-cancer agents” (Bioorg Med Chem, 2015)
